# Measurements collected from several papers.
# Compare with care: the assays were run in different laboratories.
# Mc1r: Melanocyte-stimulating hormone receptor (Mc1r, Mus musculus, UniProt Q01727)
# PSMB8: Proteasome subunit beta type-8 (PSMB8, Homo sapiens, UniProt P28062)
Structure (SMILES),target,assay,conditions,measurement,result
CC[C@H](C)[C@H](NC(=O)[C@H](CO)NC(=O)[C@H](Cc1ccc(O)cc1)NC(=O)[C@H](CC(=O)O)NC(=O)[C@H](CO)NC(=O)[C@@H](NC(=O)[C@H](Cc1ccccc1)NC(=O)[C@@H](NC(=O)CNC(=O)[C@H](CCC(=O)O)NC(=O)[C@H](C)NC(=O)[C@@H](N)Cc1ccc(O)cc1)[C@@H](C)O)[C@@H](C)CC)C(=O)N[C@@H](C)C(=O)N[C@@H](CCSC)C(=O)N[C@@H](CC(=O)O)C(=O)N[C@@H](CCCCN)C(=O)N[C@H](C(=O)N[C@@H](Cc1c[nH]cn1)C(=O)N[C@@H](CCC(N)=O)C(=O)N[C@@H](CCC(N)=O)C(=O)N[C@@H](CC(=O)O)C(=O)N[C@@H](Cc1ccccc1)C(=O)N[C@H](C(=O)N[C@@H](CC(N)=O)C(=O)N[C@@H](Cc1c[nH]c2ccccc12)C(=O)N[C@@H](CC(C)C)C(=O)N[C@@H](CC(C)C)C(=O)N[C@@H](C)C(=O)N[C@@H](CCC(N)=O)C(=O)N[C@@H](CCCCN)C(=O)NCC(=O)N[C@@H](CCCCN)C(=O)N[C@@H](CCCCN)C(=O)N[C@@H](CC(N)=O)C(=O)N[C@@H](CC(=O)O)C(=O)N[C@@H](Cc1c[nH]c2ccccc12)C(=O)N[C@@H](CCCCN)C(=O)N[C@@H](Cc1c[nH]cn1)C(=O)N[C@@H](CC(N)=O)C(=O)N[C@H](C(=O)N[C@H](C(=O)N[C@@H](CCC(N)=O)C(=O)O)[C@@H](C)O)[C@@H](C)CC)C(C)C)[C@@H](C)CC,"Glucagon receptor (GCGR, Homo sapiens, UniProt P47871)","reporter gene, agonist, luciferase",,EC50,> 1 µM
N=C(N)NCCC[C@H](NC(=O)[C@H](CC(=O)O)NC(=O)[C@@H](N)Cc1c[nH]c2ccccc12)C(=O)N[C@@H](Cc1ccccc1)C(=O)NCC(=O)O,Mc1r,"reporter gene, agonist",,EC50,> 100 µM
CC1=C(/C=C/C(C)=C/C=C/C(C)=C/C=O)C(C)(C)CCC1,"Cellular retinoic acid-binding protein 2 (CRABP2, Homo sapiens, UniProt P29373, L122E/R112L/R133K)","binding, fluorescence",,Kd,0.00136 µM
CSCC[C@H](NC(=O)[C@@H](NC(=O)[C@@H](N)Cc1ccc(O)cc1)C(C)C)C(=O)NCC(=O)N[C@@H](Cc1c[nH]cn1)C(=O)N[C@@H](Cc1ccccc1)C(=O)N[C@@H](CCCNC(=N)N)C(=O)N[C@@H](Cc1c[nH]c2ccccc12)C(=O)O,Mc1r,"reporter gene, agonist",,EC50,2.9 µM
C[C@@H]1NC(=O)[C@H](CCCNC(=N)N)NC(=O)[C@H](Cc2ccccc2)NC(=O)[C@H](Cc2ccccc2)NC(=O)[C@H](CCCNC(=N)N)NC(=O)[C@@H]2CCCN2C(=O)[C@H]2CCCN2C(=O)[C@H](Cc2ccccc2)NC1=O,Mc1r,"reporter gene, agonist",,EC50,> 100 µM
Cc1ncc(C(=O)N[C@@H](CC2CCC3CCCCC3C2)C(=O)N[C@@H](CC(C)C)C(=O)N[C@H](/C=C/S(C)(=O)=O)Cc2ccc(CN)cc2)s1 (stereo partly shown),PSMB8,"enzyme activity, inhibitor",lysate,IC50,> 10 µM
CSCC[C@H](NC(=O)[C@@H](NC(=O)[C@@H](N)Cc1ccc(O)cc1)C(C)C)C(=O)NCC(=O)O,Mc1r,"reporter gene, agonist",,EC50,> 100 µM
Cc1ncc(C(=O)N[C@@H](CC(C)C)C(=O)N[C@@H](CCC2CCCCC2)C(=O)N[C@H](/C=C/S(C)(=O)=O)Cc2ccc(CN)cc2)s1,PSMB8,"enzyme activity, inhibitor",lysate,IC50,3.98 µM
CN1CCN(c2ccc(Nc3ncc4cc(C#N)c(=O)n(C5CCCC5)c4n3)cc2)CC1,"Ephrin type-A receptor 1 (EPHA1, Homo sapiens, UniProt P21709)","enzyme activity, inhibitor",,IC50,0.0576 µM
CC(C)C[C@H](NC(=O)CN1CCOCC1)C(=O)N[C@@H](CC(C)C)C(=O)N[C@H](/C=C/S(C)(=O)=O)Cc1ccc(CN)cc1,PSMB8,"enzyme activity, inhibitor",lysate,IC50,> 10 µM
CCOc1ccc2c(-c3cc(C)nc(Nc4cc(OC)cc(C(F)(F)F)c4)n3)cnn2n1,"Homeodomain-interacting protein kinase 2 (HIPK2, Homo sapiens, UniProt Q9H2X6)","enzyme activity, inhibitor",,IC50,> 10 µM
Cc1ncc(C(=O)N[C@@H](CC2CCCCC2)C(=O)N[C@@H](CC2CCCCC2)C(=O)N[C@H](/C=C/S(C)(=O)=O)Cc2ccc(CN)cc2)s1,PSMB8,"enzyme activity, inhibitor",lysate,IC50,> 10 µM
CCCC[C@H](NC(=O)[C@@H](NC(=O)[C@@H](N)Cc1ccc(O)cc1)C(C)C)C(=O)NCC(=O)N[C@@H](Cc1c[nH]cn1)C(=O)N[C@@H](Cc1ccccc1)C(=O)N[C@@H](CCCN=C(N)N)C(=O)N[C@@H](Cc1c[nH]c2ccccc12)C(=O)N[C@@H](CC(=O)O)C(=O)N[C@@H](CCCN=C(N)N)C(=O)N[C@@H](Cc1ccccc1)C(=O)NCC(=O)O,Mc1r,"reporter gene, agonist",,EC50,0.39 µM
